Experimental data: ChEMBL document CHEMBL3580569, “N-Substituted Quinolinonyl Diketo Acid Derivatives as HIV Integrase Strand Transfer Inhibitors and Their Activity against RNase H Function of Reverse Transcriptase” (J Med Chem, 2015)

Key:
[1] = target: Human immunodeficiency virus type 1 reverse transcriptase (Human immunodeficiency virus 1) (UniProt Q72547); experiment: Inhibition of RNase H function of HIV1 reverse transcriptase using DNA/RNA hybrid as substrate at 10 uM by fluorescence spectrometer analysis
Summary of the method: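 RNase H activity of HIV-1 RT was measured with an RNA/DNA hybrid substrate at 250 nM final, with 150–800 ng RT, in 50 mM Tris-HCl pH 8.0, 60 mM KCl, 10 mM MgCl2 and 1% DMSO, against DMSO-only wells. Fluorescence (ex 485/em 520 nm) was read each minute over 10 min at 37 °C. Percent inhibition at 10 μM = 100(v0−vi)/v0 from initial rates, run in triplicate.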

[2] = target: Human immunodeficiency virus type 1 reverse transcriptase (Human immunodeficiency virus 1, UniProt Q72547); experiment: Inhibition of RNase H function of HIV1 reverse transcriptase using DNA/RNA hybrid as substrate by fluorescence spectrometer analysis
[3] = tested on: Human immunodeficiency virus 1; experiment: Antiviral activity against HIV-1 3B infected in human HeLa-CD4-LTR-beta-gal cells assessed as inhibition of viral replication by SpectraMax GEMINI-XS plate reader analysis; type: functional, organism-based; settings: Human immunodeficiency virus 1, 3B
Summary of the method: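 HeLa-CD4-LTR-β-gal cells kept in DMEM, 10% serum, 0.5 mg/mL G418; seeded 10000 cells/well the day before. Drug 3-fold serially diluted over six points on cells (top 50 μM), then fresh medium or concentrated HIV-1(IIIB) supernatant added.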

[4] = target: T1, Human immunodeficiency virus type 1 integrase (Human immunodeficiency virus 1, UniProt Q7ZJM1)
T1 sequence (Q7ZJM1 whole entry): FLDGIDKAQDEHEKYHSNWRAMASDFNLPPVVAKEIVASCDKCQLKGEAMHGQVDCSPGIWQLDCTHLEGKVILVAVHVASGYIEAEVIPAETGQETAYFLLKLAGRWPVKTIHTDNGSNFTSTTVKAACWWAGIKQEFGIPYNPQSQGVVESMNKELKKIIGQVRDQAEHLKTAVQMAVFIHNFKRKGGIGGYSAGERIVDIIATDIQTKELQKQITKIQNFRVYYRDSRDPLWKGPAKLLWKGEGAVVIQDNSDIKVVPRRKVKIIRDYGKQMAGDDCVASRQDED

[5] = target: T1, Human immunodeficiency virus type 1 integrase; remark: listed apart in the source
HeLa = experiment: Cytotoxicity against human HeLa-CD4-LTR-beta-gal cells after 24 hrs by ATPlite reagent based luminescence analysis; type: cell-based
[6] = Selectivity index, ratio of CC50 for human HeLa-CD4-LTR-beta-gal cells to EC50 for HIV-1 3B infected in human HeLa-CD4-LTR-beta-gal cells; type: toxicity; settings: read-out: Ratio CC50/EC50

Row | SMILES | inhibition [1] [%] | IC50 [2] [µM] | EC50 [3] [µM] | IC50 [4] [µM] | IC50 [5] [µM] | CC50 (HeLa) [µM] | selectivity ratio [6]
1 | O=C(O)/C(O)=C/C(=O)c1cn(Cc2ccc(Cl)cc2)c2ccccc2c1=O | 56.2 | > 50 | 0.87 | 22 | 0.54 | > 50 | > 57.5
2 | O=C(O)/C(O)=C/C(=O)c1cn(Cc2ccccc2F)c2ccccc2c1=O | 45.1 | > 50 | 2.6 | 1.2 | 0.016 | > 50 | > 19.2
3 | O=C(O)/C(O)=C/C(=O)c1cn(Cc2ccccc2F)c2c(Cl)cccc2c1=O | 45 | > 50 | > 50 | 20.5 | 0.13 | – | –
4 | O=C(O)/C(O)=C/C(=O)c1cn(Cc2ccccc2F)c2cc(Cl)ccc2c1=O | – | 22.6 | 17 | – | – | > 50 | > 2.9
5 | CCOC(=O)/C(O)=C/C(=O)c1cn(Cc2c(Cl)cccc2Cl)c2ccccc2c1=O | 55 | > 50 | 30.2 | – | 32 | > 50 | > 1.7
6 | COc1ccccc1Cn1cc(C(=O)/C=C(\O)C(=O)O)c(=O)c2ccccc21 | – | 16.3 | 9.3 | > 4.1 | 0.038 | > 50 | > 5.4
7 | O=C(O)/C(O)=C/C(=O)c1cn(Cc2ccc(F)cc2F)c2ccccc2c1=O | – | 35.9 | 13.8 | – | 0.01 | > 50 | > 3.6
8 | O=C(O)/C(O)=C/C(=O)c1cn(Cc2ccc(F)c(F)c2)c2ccccc2c1=O | 44 | > 50 | 16.2 | – | 0.11 | > 50 | > 3.1
9 | O=C(O)/C(O)=C/C(=O)c1cn(Cc2c(F)cccc2F)c2ccccc2c1=O [RDS-1984] | – | 10.8 | 8.1 | 0.7 | 0.019 | > 50 | > 6.2
